Experimental findings from ChEMBL document CHEMBL1151854, “Dendrimers ended by non-symmetrical azadiphosphonate groups: synthesis and immunological properties” (Bioorg Med Chem Lett, 2009) are described below.

For data set [1], the system named is PBMC. Put plainly: Activation of human PBMC assessed as down-regulation of HLA-DR expression at 20 uM after 4 days by flow cytometry. It counts as functional, cell-based. The essentials: (§1)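 Fresh blood from healthy adult donors; PBMC isolated on Ficoll-Paque gradient (800 g, 30 min, room temperature), washed twice and cultured at 1.5 million cells/mL in RPMI 1640 with penicillin/streptomycin, 1 mM pyruvate and 10% heat-inactivated FCS. Sterile-filtered dendrimer was added at the final concentration. Monocytes were gated by morphology. The readout was HLA-DR (FITC) or CD14 (PE-Pc5) staining, given as the mfi ratio versus isotype control. Three donors were tested.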
In general terms: In flow cytometry, cells or beads pass a laser one at a time.

Data set [2] concerns PBMC. Description: Activation of human PBMC assessed as down-regulation of CD14 expression at 20 uM after 4 days by flow cytometry. The format is functional, cell-based. In a few lines: as §1
For data set [3], the system named is PBMC. Put plainly: Activation of human PBMC assessed as down-regulation of CD14 expression at 2 uM after 4 days by flow cytometry. It counts as functional, cell-based. In a few lines: as §1
The test system of data set [4] is PBMC. Description: Activation of human PBMC assessed as down-regulation of HLA-DR expression at 2 uM after 4 days by flow cytometry. The format is functional, cell-based. In a few lines: as §1
Data set [5] is described as follows: Solubility in water. It counts as physicochemical. The conditions noted are these: buffer.
Data set [6] relates to PBMC. Put plainly: Activation of human PBMC assessed as down-regulation of HLA-DR expression by flow cytometry. It counts as functional, cell-based. The essentials:
as §1

The test system of data set [7] is PBMC. Description: Activation of human PBMC assessed as occurrence of bigger and granular monocytes by flow cytometry. The format is functional, cell-based. In a few lines:
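Donor PBMC were prepared on Ficoll-Paque and cultured in complete RPMI 1640 (10% heat-inactivated FCS, 1.5 million cells/mL) with sterile-filtered dendrimer at the final concentration. By flow cytometry (LSR-II), monocytes were selected on scatter morphology, and the read-out was an increase in cell size and granularity.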

The subject of data set [8] is PBMC. Put plainly: Activation of human PBMC assessed as down-regulation of HLA-DR expression after 4 days by flow cytometry. The format is functional, cell-based. The essentials: as §1
Data set [9] has as its system PBMC. Description: Activation of human PBMC assessed as down-regulation of CD14 expression by flow cytometry. The format is functional, cell-based. The essentials: as §1
In data set [10] the test system is PBMC. Put plainly: Activation of human PBMC assessed as down-regulation of CD14 expression after 4 days by flow cytometry. The format is functional, cell-based. The essentials: as §1
The test system of data set [11] is PBMC. Put plainly: Cytotoxicity against long-lasting cultures of human PBMC. It counts as cell-based.

The source made the active and inactive calls. No cut-off for these calls is given here.

Take `CN(CP(=O)(O)O)C(c1ccc(OP(=S)(Oc2ccc(C(N(C)CP(=O)(O)O)P(=O)(O)O)cc2)N(C)/N=C/c2ccc(OP3(Oc4ccc(/C=N/N(C)P(=S)(Oc5ccc(C(N(C)CP(=O)(O)O)P(=O)(O)O)cc5)Oc5ccc(C(N(C)CP(=O)(O)O)P(=O)(O)O)cc5)cc4)=NP(Oc4ccc(/C=N/N(C)P(=S)(Oc5ccc(C(N(C)CP(=O)(O)O)P(=O)(O)O)cc5)Oc5ccc(C(N(C)CP(=O)(O)O)P(=O)(O)O)cc5)cc4)(Oc4ccc(/C=N/N(C)P(=S)(Oc5ccc(C(N(C)CP(=O)(O)O)P(=O)(O)O)cc5)Oc5ccc(C(N(C)CP(=O)(O)O)P(=O)(O)O)cc5)cc4)=NP(Oc4ccc(/C=N/N(C)P(=S)(Oc5ccc(C(N(C)CP(=O)(O)O)P(=O)(O)O)cc5)Oc5ccc(C(N(C)CP(=O)(O)O)P(=O)(O)O)cc5)cc4)(Oc4ccc(/C=N/N(C)P(=S)(Oc5ccc(C(N(C)CP(=O)(O)O)P(=O)(O)O)cc5)Oc5ccc(C(N(C)CP(=O)(O)O)P(=O)(O)O)cc5)cc4)=N3)cc2)cc1)P(=O)(O)O` (stereo not drawn): the result in [1], in data set [2], in data set [3] and in data set [4] was Active.

With `C=CCN(CP(=O)([O-])O)C(c1ccc(OP(=S)(Oc2ccc(C(N(CC=C)CP(=O)([O-])O)P(=O)([O-])O)cc2)N(C)/N=C/c2ccc(OP3(Oc4ccc(/C=N/N(C)P(=S)(Oc5ccc(C(N(CC=C)CP(=O)([O-])O)P(=O)([O-])O)cc5)Oc5ccc(C(N(CC=C)CP(=O)([O-])O)P(=O)([O-])O)cc5)cc4)=NP(Oc4ccc(/C=N/N(C)P(=S)(Oc5ccc(C(N(CC=C)CP(=O)([O-])O)P(=O)([O-])O)cc5)Oc5ccc(C(N(CC=C)CP(=O)([O-])O)P(=O)([O-])O)cc5)cc4)(Oc4ccc(/C=N/N(C)P(=S)(Oc5ccc(C(N(CC=C)CP(=O)([O-])O)P(=O)([O-])O)cc5)Oc5ccc(C(N(CC=C)CP(=O)([O-])O)P(=O)([O-])O)cc5)cc4)=NP(Oc4ccc(/C=N/N(C)P(=S)(Oc5ccc(C(N(CC=C)CP(=O)([O-])O)P(=O)([O-])O)cc5)Oc5ccc(C(N(CC=C)CP(=O)([O-])O)P(=O)([O-])O)cc5)cc4)(Oc4ccc(/C=N/N(C)P(=S)(Oc5ccc(C(N(CC=C)CP(=O)([O-])O)P(=O)([O-])O)cc5)Oc5ccc(C(N(CC=C)CP(=O)([O-])O)P(=O)([O-])O)cc5)cc4)=N3)cc2)cc1)P(=O)([O-])O.[Na+].[Na+].[Na+].[Na+].[Na+].[Na+].[Na+].[Na+].[Na+].[Na+].[Na+].[Na+].[Na+].[Na+].[Na+].[Na+].[Na+].[Na+].[Na+].[Na+].[Na+].[Na+].[Na+].[Na+]` (stereo not drawn), the solubility entry in data set [5] was “Soluble”. In addition, the outcome in data set [6], in data set [1], in data set [7], in data set [2], in [9] and in data set [3] was Active. Moreover, the result in data set [4] was Active. The Activity entry in [8] and in [10] was “Dose-dependent effect” each time.

With `CCCCN(CP(=O)([O-])O)C(c1ccc(OP(=S)(Oc2ccc(C(N(CCCC)CP(=O)([O-])O)P(=O)([O-])O)cc2)N(C)/N=C/c2ccc(OP3(Oc4ccc(/C=N/N(C)P(=S)(Oc5ccc(C(N(CCCC)CP(=O)([O-])O)P(=O)([O-])O)cc5)Oc5ccc(C(N(CCCC)CP(=O)([O-])O)P(=O)([O-])O)cc5)cc4)=NP(Oc4ccc(/C=N/N(C)P(=S)(Oc5ccc(C(N(CCCC)CP(=O)([O-])O)P(=O)([O-])O)cc5)Oc5ccc(C(N(CCCC)CP(=O)([O-])O)P(=O)([O-])O)cc5)cc4)(Oc4ccc(/C=N/N(C)P(=S)(Oc5ccc(C(N(CCCC)CP(=O)([O-])O)P(=O)([O-])O)cc5)Oc5ccc(C(N(CCCC)CP(=O)([O-])O)P(=O)([O-])O)cc5)cc4)=NP(Oc4ccc(/C=N/N(C)P(=S)(Oc5ccc(C(N(CCCC)CP(=O)([O-])O)P(=O)([O-])O)cc5)Oc5ccc(C(N(CCCC)CP(=O)([O-])O)P(=O)([O-])O)cc5)cc4)(Oc4ccc(/C=N/N(C)P(=S)(Oc5ccc(C(N(CCCC)CP(=O)([O-])O)P(=O)([O-])O)cc5)Oc5ccc(C(N(CCCC)CP(=O)([O-])O)P(=O)([O-])O)cc5)cc4)=N3)cc2)cc1)P(=O)([O-])O.[Na+].[Na+].[Na+].[Na+].[Na+].[Na+].[Na+].[Na+].[Na+].[Na+].[Na+].[Na+].[Na+].[Na+].[Na+].[Na+].[Na+].[Na+].[Na+].[Na+].[Na+].[Na+].[Na+].[Na+]` (stereo not drawn), the Activity result in data set [11] is recorded as “Toxic”. Besides, the solubility entry in data set [5] is “Soluble”. In addition, the outcome in [6], in data set [1], in data set [7], in data set [2], in data set [9] and in data set [3] was Active. Further, in data set [4], the outcome was Active.
